Series [1] in a line: Cytotoxicity against mouse AML-12 cells assessed as cell viability at 25 ug/ml after 24 hrs by MTT assay. Type of series: cell-based. The following applies: read-out: Activity. The procedure, abridged: (§1)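 AML-12 hepatocytes in 96-well format, in DMEM with 10% FCS. Exposed to test material at 2–100 µg/mL for 24 h at 37 °C in CO₂. MTT then added for 3 h and formazan formation read. Percentage cytotoxicity calculated relative to untreated cells.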
(In general: Tetrazolium dyes change colour on reduction, which living cells bring about.)

A short description of series [2]: Cytotoxicity against mouse AML-12 cells assessed as cell viability at 2 ug/ml after 24 hrs by MTT assay. It is filed as cell-based. The following applies: read-out: Activity. An outline of the steps: as §1
The nature of series [3]: Cytotoxicity against mouse AML-12 cells assessed as cell viability at 50 ug/ml after 24 hrs by MTT assay. Type of series: cell-based. The following applies: read-out: Activity. An outline of the steps: as §1
Series [4] has as its system Mycobacterium tuberculosis. Briefly: Antimycobacterial activity against Mycobacterium tuberculosis H37Rv infected in BALB/c mouse lung assessed as reduction of bacterial load at 25 mg/kg, po administered 1 week after infection measured after 4 weeks. Type of series: functional. The procedure, abridged:
(§2)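 Female BALB/c mice, 6 weeks old, 20–22 g, acclimatised one week. Infected intranasally with about 1.5 × 10⁶ CFU of H37Rv grown 10 days in 7H9/ADC. Treatment began 1 week post-infection, given orally in 50% PEG in water, for 4 weeks. Lungs and spleens homogenised in saline with 0.05% Tween 80. Duplicate 10-fold dilutions plated on 7H10/OADC, 37 °C, 5% CO₂, 4–6 weeks. Result expressed as log₁₀ CFU per organ versus untreated controls.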

A short description of series [5]: Cytotoxicity against mouse AML-12 cells assessed as cell viability at 10 ug/ml after 24 hrs by MTT assay. The following applies: read-out: Activity. It is filed as cell-based. An outline of the steps:
as §1

A short description of series [6]: Cytotoxicity against mouse AML-12 cells assessed as cell viability at 100 ug/ml after 24 hrs by MTT assay. It is filed as cell-based. As to conditions: read-out: Activity. The procedure, abridged: as §1
Series [7] can be described thus: Cytotoxicity against mouse AML-12 cells assessed as cell viability at 5 ug/ml after 24 hrs by MTT assay. Type of series: cell-based. The following applies: read-out: Activity. An outline of the steps:
as §1

Series [8] relates to Mycobacterium tuberculosis. Briefly: Antimycobacterial activity against Mycobacterium tuberculosis H37Rv infected in BALB/c mouse spleen assessed as reduction of bacterial load at 25 mg/kg, po administered 1 week after infection measured after 4 weeks. It is filed as functional. The procedure, abridged:
as §2

The test system of series [9] is Mycobacterium tuberculosis. Put plainly: Antimycobacterial activity against Mycobacterium tuberculosis H37Rv after 3 to 4 weeks by broth microdilution assay. It is filed as functional. The procedure, abridged: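 MIC by broth microdilution on compounds active in a single-concentration primary screen. Plates incubated 3–4 weeks at 37 °C in a CO₂ incubator. Wells read visually for absence of growth turbidity.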

Series [10] deals with Mycobacterium tuberculosis. Put plainly: Antimycobacterial activity against Mycobacterium tuberculosis H37Rv infected in BALB/c mouse lung assessed as reduction of bacterial load at 10 mg/kg, po administered 1 week after infection measured after 4 weeks. It is filed as functional. An outline of the steps: as §2

This note sets out measurements from ChEMBL document CHEMBL1250501, “Anti-tubercular agents. Part 5: synthesis and biological evaluation of benzothiadiazine 1,1-dioxide based congeners” (Eur J Med Chem, 2010).

One may read the MIC as the least concentration at which growth counts as inhibited. Higher therefore signals weaker potency.

In brackets after ≈: the same amount, converted by molar mass.

For the molecule `O=[N+]([O-])c1ccc(/C=N/NC2=NS(=O)(=O)c3ccccc3N2c2ccccc2)o1`, the viability at 24 h, 25 ug/ml in series [1] came to 8.5%. Also, in series [2], the viability at 24 h, 2 ug/ml stood at 2.4%. The viability at 24 h, 50 ug/ml in series [3] worked out at 8.7%. In addition, the log10cfu is given as 4.8 in [4] and 2 in series [8]. Besides, the viability at 24 h, 10 ug/ml in series [5] amounted to 9.1%. Also, in series [6], the viability at 24 h, 100 ug/ml amounted to 14.9%. For the same molecule, the viability at 24 h, 5 ug/ml in [7] came to 9%.
In series [9], `CO[C@H]1/C=C/O[C@@]2(C)Oc3c(C)c(O)c4c(O)c(c(/C=N/N5CCN(C)CC5)c(O)c4c3C2=O)NC(=O)/C(C)=C\C=C\[C@H](C)[C@H](O)[C@@H](C)[C@@H](O)[C@@H](C)[C@H](OC(C)=O)[C@@H]1C` [RIFAMPIN] returned an MIC of 0.25 µg/mL (≈ 0.304 µM). Also, the log10cfu in series [10] is reported as 3.8.
